This note sets out measurements from ChEMBL document CHEMBL4513216, “Probing the Open Global Health Chemical Diversity Library for Multistage-Active Starting Points for Next-Generation Antimalarials” (ACS Infect Dis, 2020).

This data set can be described thus: Toxicity liver stage against HepG2, at 10uM. The settings on record: human, HepG2-A16-CD81EGFP cells; read-out: INHIBITION
Type of data set: cell-based. Also on record: test concentration 10 uM, cell line HepG2-A16-CD81EGFP. The method in brief:
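Uninfected HepG2-A16-CD81EGFP cells, 3 × 10^3 per well, 1536-well, plated on prespotted compound at 10 μM final, parasite-free screening media added to match infected plates; puromycin 10 μM positive, DMSO 0.5% negative; run in parallel with 48 h PbLuc assay at 37 °C, 5% CO2; viability by CellTiter-Glo luminescence, normalized to controls.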
For the molecule `Cc1cc(CN(C)C(=O)C2CCS(=O)(=O)C2)no1` (stereo unspecified), the cytotoxicity at 10 µM was 0.746%.

With `CC(=O)NCC1CCN(C(=O)NCc2ccc3c(c2)OCCO3)CC1`, the cytotoxicity at 10 µM was -7.11%.

For the molecule `Cc1nc2ccccc2c(=O)n1CCC(=O)N1CCCCCC1`, the cytotoxicity at 10 µM was -6.57%.

Regarding `CCOCCCNC(=O)c1nn(CC)cc1Br`, the cytotoxicity at 10 µM was 1.77%.

As for `CC(Cc1c(F)cccc1F)NC(=O)NCc1ncnn1C` (stereo unspecified), the cytotoxicity at 10 µM worked out at 12.9%.

`Cc1csc(N2CCN(C(=O)c3cc(Cl)c[nH]3)CC2)n1`: the cytotoxicity at 10 µM is -2.82%.

Consider `CN(C(=O)NCCN1CCOCC1)C1CCN(c2ccccc2)C1=O` (stereo unspecified), for which the cytotoxicity at 10 µM is -11.6%.

Consider `CS(=O)(=O)N1CCCC(c2cccc(-c3ccccc3F)n2)C1` (stereo unspecified), for which the cytotoxicity at 10 µM was -3.81%.

Take `CN1C(=O)c2ccc(NC(=O)CSc3ccc4c(c3)CCC4)cc2C1=O`: the cytotoxicity at 10 µM is 0.0636%.

For `CN1CC(=O)N(c2ccccc2)Cc2c(NC3CC3)ncnc21`, the cytotoxicity at 10 µM is 6.86%.

As to `Cc1ccc(CN2CC[C@@H]3[C@@H](CO[C@H]3CN3CCN(C)CC3)C2)cc1`, the cytotoxicity at 10 µM is -2.74%.

Take `CCOc1cc(/C=C/c2ncc(C(=O)O)s2)cc(Cl)c1OC`: the cytotoxicity at 10 µM was 8.13%.

Consider `Cc1nc(C)n(CC2CCCN(CCC(=O)N3CCCCC3)C2)n1` (stereo unspecified), for which the cytotoxicity at 10 µM is 3.9%.

Consider `CCC(C)n1cnc(S(=O)(=O)N(Cc2cccnc2)C(C)C)c1` (stereo unspecified), for which the cytotoxicity at 10 µM was determined as 0.075%.

On to `O=C(Cn1cnc2ccccc2c1=O)Nc1cc(C2CC2)n[nH]1`, for which the cytotoxicity at 10 µM is 49.4%.

Regarding `CCOC(=O)[C@@H]1[C@@H](O)C(=O)N(C)C12CCN(C(=O)c1ccco1)CC2`, the cytotoxicity at 10 µM is -2.36%.

On to `Cc1noc(NC(=O)c2ccccc2)n1`, for which the cytotoxicity at 10 µM was -0.269%.

As to `CN1CCN(C(=O)C[C@@H]2COC[C@H]3CN(c4ccncn4)C[C@@H]23)CC1`, the cytotoxicity at 10 µM is -134%.

Regarding `CCn1c(CN(C)C(=O)c2ccc(O)nc2)nc2ccccc21`, the cytotoxicity at 10 µM came to 10.2%.

As to `O=C(NCc1ccncc1)N1CC(Cc2ccccc2F)C1`, the cytotoxicity at 10 µM is -8.85%.

With `COCCO[C@H]1CCN(C(=O)c2ccno2)[C@H]1Cc1cnn(C)c1`, the cytotoxicity at 10 µM is -5.45%.

For `CCCc1nc(CN2CCCCC2Cn2cncn2)cs1` (stereo unspecified), the cytotoxicity at 10 µM is -5.61%.

As to `CC(C)CS(=O)(=O)N1C[C@@H]2C[C@H](C(=O)N3CCN(C)CC3)[C@H](C1)O2`, the cytotoxicity at 10 µM was determined as 0.508%.

In the case of `CSCC[C@H](NC(C)=O)c1nc(CC(C)C)n[nH]1`, the cytotoxicity at 10 µM was found to be 6.05%.

As to `CC1(C)CN(C(=O)c2cnc(-c3ccccn3)nc2)CC[C@]1(C)O`, the cytotoxicity at 10 µM is -2.52%.

`NC(=O)CN1CCC(NC2CCCCc3ccccc32)CC1` (stereo unspecified): the cytotoxicity at 10 µM is -7.86%.

On to `O=C(NCCc1nccs1)c1n[nH]c2c1CCC2`, for which the cytotoxicity at 10 µM amounted to 3.89%.

For the molecule `COc1ccc(CN2CC[C@H]3[C@H]2CC(=O)N3Cc2cccc(C)n2)cc1`, the cytotoxicity at 10 µM was found to be 1.2%.

Take `CCOCCN1CCC(c2cncc(C)n2)CC1`: the cytotoxicity at 10 µM was -2.58%.

Take `Cc1nn(C)c2cnn(CC(=O)NCCc3ccccc3)c12`: the cytotoxicity at 10 µM stood at 13.4%.

Take `CC(C)c1noc(C(C)N2CCN(Cc3ccccc3C#N)CC2)n1` (stereo unspecified): the cytotoxicity at 10 µM is -8.13%.

For the molecule `CC(c1cc(F)ccc1F)N(C)CCS(=O)(=O)CCC(N)=O` (stereo unspecified), the cytotoxicity at 10 µM was -47%.

With `CCCOc1ccc(C2SCC(=O)Nc3c2c(=O)[nH]n3C(C)C)cc1` (stereo unspecified), the cytotoxicity at 10 µM came out at 5.95%.

Turning to `COCCN1CCCCC12CC(=O)N(c1ccccc1OC)C2` (stereo unspecified), the cytotoxicity at 10 µM is -92.6%.

With `Cc1ccc(CN2C[C@@H](C(=O)Nc3cccnc3)C[C@H]3OCC[C@H]32)o1`, the cytotoxicity at 10 µM stood at 3.82%.

With `CN(C)c1cc(C(=O)N2CCCCCC2)ccn1`, the cytotoxicity at 10 µM was -8.83%.

Consider `Cn1cc(C#N)cc1C(=O)Nc1ccc(CN2CCOCC2)cn1`, for which the cytotoxicity at 10 µM was -6.68%.

For the molecule `CSCCC(=O)N1CCCC(c2ncc[nH]2)C1` (stereo unspecified), the cytotoxicity at 10 µM was -1.64%.

`CCC(CO)N(Cc1cccnc1)C(=O)c1ccoc1C` (stereo unspecified): the cytotoxicity at 10 µM is -0.0979%.

On to `Cc1ccccc1-n1cnc(Cl)c1CO`, for which the cytotoxicity at 10 µM amounted to 8.48%.

On to `Cc1cc(C)nc(N2CCC(Cn3cc(C(=O)N(C)C)cn3)CC2)n1`, for which the cytotoxicity at 10 µM amounted to 6.28%.

Take `Cc1csc(CNC(=O)CCCc2cccs2)n1`: the cytotoxicity at 10 µM was -47.1%.

As to `CNC(=O)[C@@H]1C[C@H](N)CN1S(=O)(=O)c1cc(Cl)c(Cl)s1`, the cytotoxicity at 10 µM is 1.27%.

As for `CCn1cc(NC(=O)NCCc2ccc3c(c2)OCCO3)cn1`, the cytotoxicity at 10 µM was -7.72%.

As to `Cc1nc(CSCCC(=O)NCc2ccc(-n3cncn3)nc2)cs1`, the cytotoxicity at 10 µM is -27.2%.

For the molecule `O=C(NCC1CC2(CO1)CN(c1ncccn1)C2)C1CCC1` (stereo unspecified), the cytotoxicity at 10 µM was -107%.

With `CCn1cc(NC(=O)NCc2ccc3c(c2)OCO3)cn1`, the cytotoxicity at 10 µM was -1.1%.

As for `Cc1c(C2CCCN(C(=O)C3CC3)C2)n2c(nc1=O)CCC2` (stereo unspecified), the cytotoxicity at 10 µM was -1.85%.

As for `COc1cccc(-c2noc3c2CN(c2ncnc4c2CCC4)CC3)c1`, the cytotoxicity at 10 µM is 51%.

For `CN(Cc1ccco1)[C@@H]1CN(Cc2cnn(C)c2)[C@@H]2CCCO[C@H]12`, the cytotoxicity at 10 µM is -75.8%.

`CC(C)[C@@H]1CN(C(=O)CN(C)Cc2ccccc2)C[C@H]1C(=O)O`: the cytotoxicity at 10 µM is -3.99%.

Consider `CN(C)C(CNC(=O)c1ncoc1-c1ccccc1)c1ccsc1` (stereo unspecified), for which the cytotoxicity at 10 µM is -0.303%.

`COc1ccc(-c2cnc(CN3CCCC3CO)o2)cc1` (stereo unspecified): the cytotoxicity at 10 µM was 9.38%.

Regarding `CN(c1ccc(CNc2ccc(Cl)cn2)cc1)S(C)(=O)=O`, the cytotoxicity at 10 µM amounted to 5.03%.

On to `O=C(NCCO)C1(Cc2ccccc2-c2cccnc2)CCOCC1`, for which the cytotoxicity at 10 µM is -31.8%.

For `COc1cnc(N2CCCC(c3ncc[nH]3)C2)nc1` (stereo unspecified), the cytotoxicity at 10 µM was -0.268%.

Take `CN(Cc1cc2cc(F)ccc2[nH]1)c1cc(C2CCCNC2)ncn1` (stereo unspecified): the cytotoxicity at 10 µM came out at 7.16%.

`COc1ccc2c(c1)OCC(CNC(=O)CCc1c(C)n[nH]c1C)C2` (stereo unspecified): the cytotoxicity at 10 µM was -48.5%.

For `Cc1cccc(CN2CC[C@H]3CO[C@H](CNC(=O)N(C)C)[C@H]3C2)c1`, the cytotoxicity at 10 µM came to 1.47%.

On to `Cn1c(N2CCOCC2)nc2cc(C(=O)N[C@@H]3CC[C@@H](N)C3)ccc21`, for which the cytotoxicity at 10 µM is -1.07%.

As to `O=C(Cc1ccccc1F)N1CCCCC1c1ccn2ccnc2n1` (stereo unspecified), the cytotoxicity at 10 µM was -3.83%.

In the case of `CCS(=O)(=O)N1Cc2nccn2CC(Cn2cncn2)C1` (stereo unspecified), the cytotoxicity at 10 µM amounted to 7.21%.

Turning to `CC(C)Nc1nc2c(c(NC3CC3)n1)CCN(C1CCOCC1)CC2`, the cytotoxicity at 10 µM is 12.3%.

Consider `Cc1cnn(CCNCc2nnc(-c3ccccc3)o2)c1`, for which the cytotoxicity at 10 µM was -10.4%.

Take `Cc1nc(C2CN(C)CCO2)cc(N2CCC(C(N)=O)CC2)n1` (stereo unspecified): the cytotoxicity at 10 µM is -22.8%.

With `CN(C)CC(c1ccccc1)N(C)C(=O)c1cccc(NCC(=O)O)c1` (stereo unspecified), the cytotoxicity at 10 µM worked out at 3.7%.

Consider `Cn1nc(CN2CCCCC2)c2c1CN(C(=O)c1cccc(Cl)c1)C2`, for which the cytotoxicity at 10 µM was -1.35%.

As for `CS(=O)(=O)CC1CCCN(C(=O)Cn2cccc(C(F)(F)F)c2=O)C1` (stereo unspecified), the cytotoxicity at 10 µM was determined as 4.1%.

`CCCc1nc(CN2CCCN(Cc3nccn3C)CC2)no1`: the cytotoxicity at 10 µM was -3.33%.

As for `CCC(CC)C(CNC(=O)Nc1ccc(OC)cc1)N1CCOCC1` (stereo unspecified), the cytotoxicity at 10 µM was -2.86%.

Turning to `c1ccc(-n2nnnc2CNCC2CCCN2c2cccnn2)cc1` (stereo unspecified), the cytotoxicity at 10 µM was -4.14%.

Turning to `CN(C)CCN(C)C(=O)c1cn(CC2CCCCC2)nn1`, the cytotoxicity at 10 µM was -3.61%.

Consider `O=C1OCCN1Cc1cccc(F)c1C(F)(F)F`, for which the cytotoxicity at 10 µM worked out at 2.61%.

For the molecule `Cc1nc(CCNC(=O)N2CCC(Cc3cnn(C)c3)C2)cs1` (stereo unspecified), the cytotoxicity at 10 µM is -6.13%.

For `O=C1CC(N(C(=O)c2ccc(F)c(F)c2)C2CC2)C(=O)N1` (stereo unspecified), the cytotoxicity at 10 µM amounted to 2.1%.

Consider `CCCc1nc(C(=O)N2CCCn3nc(CCC(=O)O)cc3C2)cs1`, for which the cytotoxicity at 10 µM is -9.84%.

Consider `O=C1CC2(CCN(Cc3ccc4cccc(O)c4n3)CC2)CN1`, for which the cytotoxicity at 10 µM is -15.3%.

Take `CCOC(=O)[C@@H]1[C@@H](OC)C(=O)N(C)C12CCN(C(=O)C(CC)CC)CC2`: the cytotoxicity at 10 µM was -0.00815%.

Consider `CC(C)(C)NS(=O)(=O)c1ccc(NC(=O)C2CC2)cc1`, for which the cytotoxicity at 10 µM is -6.73%.

On to `CCn1ccnc1CN1CCCN(C(=O)c2sccc2C#N)CC1`, for which the cytotoxicity at 10 µM is -8.08%.

As to `Cn1c(-c2ccccc2Cl)nc2cc(C(=O)NC(CO)CO)cnc21`, the cytotoxicity at 10 µM is -10.8%.

With `Cc1cc(N2CCN(Cc3nccn3C)CC2)cc(C)n1`, the cytotoxicity at 10 µM amounted to 15.7%.

`NC(=O)C(NC(=O)Cc1cnn(-c2ccccc2)n1)c1ccccc1` (stereo unspecified): the cytotoxicity at 10 µM is -3.05%.

Regarding `CCCN(CC)C(=O)c1cc2c(c3ccccc3n2C)n1C(=O)N(C)C`, the cytotoxicity at 10 µM is -4.89%.

Regarding `Cc1ccc(C(=O)CCC(=O)N2CCC(c3nncn3C)CC2)cc1`, the cytotoxicity at 10 µM is -9.86%.

With `COc1ccc(CN2CCC3(CCCN(c4ncc(F)cn4)C3)C2)cc1` (stereo unspecified), the cytotoxicity at 10 µM came to 62.8%.

`Cc1nnc2n1CCN(Cc1ccc3c(c1)OCCO3)C2`: the cytotoxicity at 10 µM was -8.95%.

`Cc1cnn(CC2CCCN2C(=O)CCCc2nc(C)no2)c1` (stereo unspecified): the cytotoxicity at 10 µM turned out to be 2.86%.

Take `Cc1sc2nc(CCN)nc(N(CCN(C)C)CC3CCCO3)c2c1C` (stereo unspecified): the cytotoxicity at 10 µM was -9.54%.

As to `Cc1nc(C2CCCN2CCCS(=O)(=O)N(C)C)no1` (stereo unspecified), the cytotoxicity at 10 µM was -4.69%.

As to `Cc1nc(CN2CCC3(CCN(c4ncc(F)cn4)C3)C2=O)cs1` (stereo unspecified), the cytotoxicity at 10 µM stood at 3.61%.

As to `c1cc(C2CCN(c3cnccn3)CC2)ncn1`, the cytotoxicity at 10 µM is 2.64%.

On to `CC1c2ncc(Cn3cncn3)n2CCN1C(=O)Cc1cccs1` (stereo unspecified), for which the cytotoxicity at 10 µM is 7.89%.

Regarding `COCCn1cc(NCc2c[nH]nc2C(C)(C)C)cn1`, the cytotoxicity at 10 µM was -2.35%.

For the molecule `COc1ccc(S(=O)(=O)NCCC(O)c2ccoc2)c(C)c1` (stereo unspecified), the cytotoxicity at 10 µM was -0.608%.

For `Cc1noc(C2CCCN2C(=O)C2CCC2)n1` (stereo unspecified), the cytotoxicity at 10 µM was -12.4%.
